Experimental data: ChEMBL document CHEMBL1153547, “Rifampin inhibits prostaglandin E2 production and arachidonic acid release in human alveolar epithelial cells” (Antimicrob Agents Chemother, 2007)
Activity calls are given as the source filed them. The calls are words filed in the database; no cut-off is given here.

Columns and labels:
[1] = system: A549; experiment: Immunomodulatory effect in human A549 cells assessed as reduction in IL-1-beta-induced PGE2 formation at 100 ug/ml after 48 hrs by enzyme immunoassay; format: functional, cell-based
Outline: (§1)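 A549 cells seeded at 1.5 x 10^5/well and grown 24 h, then held overnight in serum- and antibiotic-free medium. Cells exposed to IL-1ß (1 ng/ml) with or without rifampin (10 to 100 µg/ml) in fresh medium for 48 h, with DMSO vehicle at most 0.1%. Cleared supernatants stored at –70°C. PGE2 measured by enzyme immunoassay, triplicate wells.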

[2] = system: A549; experiment: Immunomodulatory effect in human A549 cells assessed as reduction in spontaneous release of [3H]arachidonic acid by liquid scintillation counting; format: functional, cell-based
Outline: (§2)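 A549 cells prelabeled 4 h with [3H]AA at 0.5 µCi/ml, washed, then kept in serum-free medium with 1 mg/ml BSA, alone or with rifampin, with sampling at set times. Supernatant radioactivity counted by liquid scintillation and given as % of incorporated label. Incorporation estimated by subtracting supernatant counts after labeling from the radioactivity added. Two independent experiments, n = 5 per group.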

[3] = system: A549; experiment: Immunomodulatory effect in human A549 cells assessed as inhibition of Ca2+ ionophore A23187 stimulated-[3H]arachidonic acid release measured after 4 hrs of A23187 challenge by liquid scintillation counting; format: functional
[4] = system: A549; experiment: Inhibition of IL-1-beta-induced COX2 expression in human A549 cells at 50 ug/ml measured after 24 hrs of IL1-beta challenge by Western blot analysis; format: functional, cell-based
Outline: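 A549 cells (2 x 10^6 per 3-cm dish) grown 24 h, then 24 h in serum- and antibiotic-free medium. Treated with IL-1ß (1 ng/ml) ± rifampin (50 µg/ml) for 24 h, then lysed in SDS buffer and denatured at 95°C. Blocked in 5% milk/TBST, then rabbit anti-COX-2 (1:1,000) overnight at 4°C. HRP secondary used and detected by ECL, with β-actin as comparator and densitometry.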

[5] = system: A549; experiment: Immunomodulatory effect in human A549 cells assessed as reduction in IL-1-beta-induced PGE2 formation at 25 ug/ml after 48 hrs by enzyme immunoassay; format: functional; parameters: scale not given: the % may be the effect or the level left; outline: as §1
[6] = system: A549; experiment: Immunomodulatory effect in human A549 cells assessed as inhibition of Ca2+ ionophore A23187 stimulated-[3H]arachidonic acid release measured after 45 mins of A23187 challenge by liquid scintillation counting; format: functional, cell-based
[7] = system: A549; experiment: Immunomodulatory effect in human A549 cells assessed as reduction in basal release of [3H]arachidonic acid at 50 ug/ml up to 19 hrs by liquid scintillation counting; format: functional; parameters: scale not given: the % may be the effect or the level left; outline: as §2
[8] = system: A549; experiment: Immunomodulatory effect in human A549 cells assessed as reduction in IL-1-beta-induced PGE2 formation at 50 ug/ml after 48 hrs by enzyme immunoassay; format: functional; parameters: scale not given: the % may be the effect or the level left; outline: as §1
[9] = system: A549; experiment: Immunomodulatory effect in human A549 cells assessed as reduction in IL-1-beta-induced [3H]arachidonic acid release at 50 ug/ml measured after 2 hrs of IL1-beta challenge by liquid scintillation counting; format: functional; parameters: scale not given: the % may be the effect or the level left
Outline: (§3)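 A549 cells (2 x 10^6 per 3-cm plate), grown 24 h, labeled 4 h with [3H]AA at 0.5 µCi/ml in serum-free medium, then washed five times. Incubated in serum-free medium with 1 mg/ml BSA plus IL-1ß (1 ng/ml) ± rifampin, or rifampin alone, or medium alone, for 4 h unless another time is stated. Supernatant counted by liquid scintillation. Release given as % of incorporated label. Inhibition = 100 x [(IL-1ß – medium) – (IL-1ß+rif – rif alone)]/(IL-1ß – medium).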

[10] = system: A549; experiment: Immunomodulatory effect in human A549 cells assessed as reduction in IL-1-beta-induced [3H]arachidonic acid release at 10 to 100 ug/ml measured after 4 hrs of IL1-beta challenge by liquid scintillation counting; format: functional, cell-based; outline: as §3
[11] = system: A549; experiment: Immunomodulatory effect in human A549 cells assessed as reduction in IL-1-beta-induced [3H]arachidonic acid release at 50 ug/ml measured after 6 hrs of IL1-beta challenge by liquid scintillation counting; format: functional; parameters: scale not given: the % may be the effect or the level left; outline: as §3
[12] = system: A549; experiment: Immunomodulatory effect in human A549 cells assessed as reduction in IL-1-beta-induced [3H]arachidonic acid release measured after 4 hrs of IL1-beta challenge by liquid scintillation counting; format: functional, cell-based; outline: as §3
[13] = Drug level in serum at 600 mg; format: ADME, cell-free
[14] = system: A549; experiment: Immunomodulatory effect in human A549 cells assessed as inhibition of Ca2+ ionophore A23187 stimulated-[3H]arachidonic acid release measured after 2 hrs of A23187 challenge by liquid scintillation counting; format: functional
[15] = system: A549; experiment: Cytotoxicity against human A549 cells assessed as cell viability by neutral red uptake assay; format: cell-based
Outline: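 A549 cells in 96-well plates, after treatment, given neutral red at 0.05% final in fresh medium for 1 h. Cells washed with cold PBS containing Ca2+ and Mg2+, then dye extracted with Sorenson's citrate buffer-ethanol. Absorbance read at 540 nm. Viability taken as the absorbance ratio of treated to untreated cells.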

[16] = system: A549; experiment: Immunomodulatory effect in human A549 cells assessed as reduction in IL-1-beta-induced [3H]arachidonic acid release at 50 ug/ml measured after 19 hrs of IL1-beta challenge by liquid scintillation counting; format: functional; parameters: scale not given: the % may be the effect or the level left; outline: as §3
[17] = system: A549; experiment: Immunomodulatory effect in human A549 cells assessed as reduction in basal release of [3H]arachidonic acid at 50 ug/ml up to 2 hrs by liquid scintillation counting; format: functional; parameters: scale not given: the % may be the effect or the level left; outline: as §2

SMILES: CO[C@H]1/C=C/O[C@@]2(C)Oc3c(C)c(O)c4c(O)c(c(/C=N/N5CCN(C)CC5)c(O)c4c3C2=O)NC(=O)/C(C)=C\C=C\[C@H](C)[C@H](O)[C@@H](C)[C@@H](O)[C@@H](C)[C@H](OC(C)=O)[C@@H]1C [RIFAMPIN]
- Activity [1]: Dose-dependent effect
- Activity [2]: Dose-dependent effect
- inhibition (INH) [3]: 8.3%
- inhibition [4]: inactive
- Activity [5]: 45%
- inhibition [6]: inactive
- Activity [7]: 34%
- Activity [8]: 59%
- Activity [9]: 53%
- Activity [10]: Active
- Activity [11]: 79%
- Activity [12]: Dose-dependent effect
- Drug uptake [13]: 10 µg/mL
- inhibition (INH) [14]: 5.5%
- Activity [15]: Non-toxic
- Activity [16]: 95%
- Activity [17]: 47%
